High-throughput results (PubChem BioAssay)
This is a sample that favours compounds with a hit; in the whole collection about 3.3% have one here.
Hep lipid drop – modulators of hepatic lipid droplet formation; AID 1656; 0.4% of 240,000 active; inhibition, % at 6.5 µM; AML12 mouse hepatocytes, oleate lipid droplets, BODIPY imaging;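 active = lipid droplet intensity inhibited by at least 50%, with more than 500 cells counted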
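Assay system: AML12 hepatocytes (mouse) / Also added: 100 µM oleic acid challenge / Times: overnight treatment with compound plus oleate / Detection: high-content imaging of BODIPY-stained droplets and DAPI nuclei / Evaluation: % inhibition of lipid droplet signal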
PfM18AAP inh – PfM18AAP enzyme inhibition. 1.2% of 290,000 active. recombinant PfM18AAP, H-Glu-NHMec fluorogenic cleavage. inhibition, % at 7.35 µM;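 active = inhibition above the campaign mean inhibition over all tested compounds plus 3 SD, cut at about 28% in these data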
HGIII-sPLA2 inh – Inhibits HGIII-sPLA2 liposome hydrolysis, primary screen | Q9NZ20 | QFRET BODIPY PC-A2 liposome hydrolysis, fluorescence | inhibition, % at 12.2 µM | 0.56% of 370,000 active | AID 743126;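 active = inhibition above mean plus 3 SD of compounds lying within the high and low control bounds, cut at about 19% in these data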
Target sequence (Q9NZ20 whole entry, looked up): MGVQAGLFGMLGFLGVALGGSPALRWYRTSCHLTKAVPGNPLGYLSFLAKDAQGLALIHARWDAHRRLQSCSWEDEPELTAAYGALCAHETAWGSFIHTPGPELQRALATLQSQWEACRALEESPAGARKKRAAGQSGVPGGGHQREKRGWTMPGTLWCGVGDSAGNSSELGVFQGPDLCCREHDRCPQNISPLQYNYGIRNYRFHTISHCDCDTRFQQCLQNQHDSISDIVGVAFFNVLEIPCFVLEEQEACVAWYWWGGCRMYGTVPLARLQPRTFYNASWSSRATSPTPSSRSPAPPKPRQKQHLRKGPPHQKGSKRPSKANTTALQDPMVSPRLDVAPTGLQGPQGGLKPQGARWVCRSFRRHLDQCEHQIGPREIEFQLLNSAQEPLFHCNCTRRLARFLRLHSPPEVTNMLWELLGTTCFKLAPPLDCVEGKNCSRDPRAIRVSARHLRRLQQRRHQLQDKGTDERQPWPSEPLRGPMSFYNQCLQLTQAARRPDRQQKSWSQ
NRP1-CendR mod – alters CendR peptide binding to human NRP-1; O14786; FAM-RPARPAR peptide binding to NRP-1, fluorescence polarization; inhibition, % at 25 µM; 0.85% of 360,000 active; AID 602438;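 active = inhibition or corrected inhibition above about 18%, plus a signal ratio from 0.5 to 1.5, limit read from the data, passing the limit was not always enough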
Arrestin-AP2 inh – human beta-arrestin and AP2 interaction inhibition. AID 504490. FITC-arrestin peptide / GST-AP2 beads, flow cytometry; AP2 beta2 appendage carries R879A mutation. 0.31% of 340,000 active. inhibition, % at 10 µM;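 active = inhibition above a set limit, near 3 SD of compounds lacking own fluorescence, cut at about 54% in these data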
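Material – GST-tagged AP2 beta2-adaptin appendage (R879A) on 4 µm glutathione beads · Probe or stimulus – fluorescein-tagged arrestin peptide at 50 nM final · Timing – 12 min plus 1 h, RT · Detection – bead flow cytometry, FITC channel · Read-out basis – inhibition as reduced fluorescein signal on beads, percent · Medium – PBS plus Tween 20 (0.05%) and BSA (0.1%)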
m5-HT2A agonist – activates the mouse 5-HT2A serotonin receptor; P35363; CHO-K1 mHTR2A beta-arrestin complementation, luminescence; percent of 30 µM serotonin response; activation, % at 7.6 µM; 0.66% of 360,000 active;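 active = activation above a run cutoff, the mean activation of all tested compounds plus 3 SD, cut at about 14% in these data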
hGIII sPLA2 conf – human GIII-sPLA2 inhibition, confirmation; shares compounds with HGIII-sPLA2 inh; recombinant hGIII-sPLA2, BODIPY PC-A2 QFRET fluorescence; inhibition, % at 12.2 µM; 34% of 2,000 active; AID 743280;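 active = mean inhibition across triplicates above the hit cutoff set in the earlier primary screen, cut at about 19% in these data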
BODIPY interf – 535nm fluorescence interference, HGIII-sPLA2 counter-screen; shares compounds with HGIII-sPLA2 inh; BODIPY FL product fluorescence interference, QFRET; inhibition, % at 12.2 µM; 8.5% of 2,000 active; AID 743282;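 active = average inhibition above the solvent-only control mean plus 3 SD, cut at about 6% in these data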
BODIPY interf DR – interferes with 535nm fluorescence in dose response counter-screen | shares compounds with HGIII-sPLA2 inh | BODIPY FL product fluorescence interference, cell-free | IC50, µM | 240 tested, under 10 active | AID 743455;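 active = IC50 at or below 10 µM; inactive = IC50 above 10 µM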
Hits are given with their value; i = inactive; nt = no result given.

SMILES	Hep lipid drop	PfM18AAP inh	HGIII-sPLA2 inh	NRP1-CendR mod	Arrestin-AP2 inh	m5-HT2A agonist	hGIII sPLA2 conf	BODIPY interf	others
CN(C)S(=O)(=O)c1cccc(NC(=S)NNC(=O)c2cc3ccccc3cc2O)c1	nt	nt	37	i	i	i	36	13
CCOc1ccc(NC(=S)c2ccncc2)cc1	i	i	21.7	i	i	i	i	i
CC(=O)N(CCc1ccccc1)c1ccc2c(c1)C1CC2CCN1C(=O)OCc1ccccc1 (configuration not stated)	nt	nt	i	i	nt	i	nt	nt
COc1cccc(-n2sc3c(c2=S)-c2cc(OC)ccc2NC3(C)C)c1	nt	i	27	i	i	i	i	i
CC(=O)OCC(=O)N1CCN(C(=O)C(=O)c2cccc(C(F)(F)F)c2)CC1	nt	nt	22.2	nt	nt	nt	i	i
Cc1cc(C(=O)NNC(=S)NC(=O)/C=C/c2ccccc2Cl)n[nH]1	i	i	26	i	i	i	42	i	BODIPY interf DR=i
COc1ccc(-c2nc3ccccc3nc2-c2ccc(OC)c(OC)c2)cc1OC	i	i	i	i	i	i	nt	nt
Cc1ccc2c(c1)C(=O)C(=O)N2CCOc1ccccc1	i	38.7	25.3	i	i	i	i	i
COCCOC(=O)N1CCCCC1c1cc(C(=O)Nc2cccc3c2CCCC3)no1 (configuration not stated)	nt	nt	i	i	nt	i	nt	nt
Cc1cc(OCC(=O)OCC(=O)NC2CCCC2)ccc1Cl	nt	nt	i	i	i	i	nt	nt
O=C(CNc1ccc2ccccc2c1)N/N=C/c1ccncc1	i	i	20	i	i	i	i	i
CCOc1ccc(-c2cncc3nccn23)cc1	nt	nt	i	i	nt	i	nt	nt
COc1ccc(C(=O)N2CCOC2CNC(=O)C(=O)NCc2ccc(F)cc2)cc1 (configuration not stated)	i	i	i	i	i	i	nt	nt
COc1ccccc1CNCC(O)(c1ccc(F)cc1)c1ccc(F)cc1	i	i	i	i	i	i	nt	nt
CC1CCN(c2cc(N3CCOCC3)c([N+](=O)[O-])cc2F)CC1	nt	i	i	i	i	i	nt	nt
CN(C)c1ccc(NC(=O)Cn2cc3c(n2)CCCC3)cc1	i	i	21.4	i	i	i	i	i
COc1ccc(NC(=O)c2ccccc2NC(=O)c2ccccc2C(=O)O)c(OC)c1	i	i	21.7	i	i	i	i	i
Cc1ccc(S(=O)(=O)N2CCOCC2)cc1NC(=O)COC(=O)Cc1ccc(Cl)cc1	nt	nt	i	i	i	i	nt	nt
CCOc1ccc(NCC2CCOC(C)(C)C2)cc1 (configuration not stated)	i	i	19.6	i	i	i	i	i
O=C(NNc1ccc(C2CCCCC2)cc1)C(O)(c1ccccc1)c1cccs1 (configuration not stated)	nt	i	i	i	i	i	nt	nt
CCOc1ccc(-n2c(N)c(-c3nc4ccccc4[nH]3)sc2=S)cc1	i	i	20.4	i	i	i	32.8	i	BODIPY interf DR=i
Cc1ccn2c(Nc3ccccc3)c(-c3ccccn3)nc2c1	i	i	20.4	i	i	i	i	i
COC(=O)c1cn(-c2nc3ccccc3s2)nn1	nt	nt	i	i	nt	i	nt	nt
O=C(COC(=O)c1ccc(OC(F)F)cc1)NCC1CCCO1 (configuration not stated)	nt	nt	i	i	nt	i	nt	nt
C=CCNC(=S)NNC(=O)COc1ccc(Br)cc1	i	i	i	i	i	i	nt	nt
SMILES	Hep lipid drop	PfM18AAP inh	HGIII-sPLA2 inh	NRP1-CendR mod	Arrestin-AP2 inh	m5-HT2A agonist	hGIII sPLA2 conf	BODIPY interf	others
Cc1ccc(O)c(N=Cc2cc(Cc3ccccc3)cc([N+](=O)[O-])c2O)c1	i	i	25.1	i	i	i	22.7	7.8
Cc1ccc(Cn2c(=O)c3c(nc4n3CCCN4Cc3ccccc3)n(C)c2=O)cc1	nt	i	73	i	i	i	i	i
NC(=S)NN=C(c1ccccc1)c1ccccc1	i	i	19	i	i	i	22	i
CC(C)CC1NC(=O)c2cc(Cl)ccc2-n2c1nc1ccc(F)cc1c2=O (configuration not stated)	nt	nt	i	nt	nt	nt	nt	nt
c1ccc(-c2cccc(CNc3nc(-c4ccccn4)nnc3-c3ccccc3)c2)cc1	nt	nt	25.4	nt	nt	nt	i	i
Nc1[nH]n(-c2ccccc2)c(=O)c1N=Nc1ccc2c(c1)OCO2	i	i	20.8	i	i	i	27.3	i
CC(C)CCOP(=O)(c1ccc(N(C)C)cc1)C(Nc1ccccc1)c1ccc(N(C)C)cc1 (configuration not stated)	i	i	i	i	i	i	nt	nt
NC(=O)c1ccc(-c2ccc(N3C(c4ccsc4)=Cc4ccc(F)cc4C3CC(=O)c3ccco3)cc2)cc1 (configuration not stated)	nt	nt	25.6	i	nt	i	i	i
CCOc1ccc(C(=O)NCCO)cc1	i	i	i	i	i	i	nt	nt
